This is an account of results in ChEMBL document CHEMBL4715714, “Design, synthesis and biological evaluation of thiosemicarbazones, hydrazinobenzothiazoles and arylhydrazones as anticancer agents with a potential to overcome multidrug resistance” (Eur J Med Chem, 2016).

The structures appear in SMILES notation. The source made the active and inactive calls. No cut-off for these calls is given here.

Data set [1] relates to MES-SA. Briefly: Cytotoxicity against human MES-SA cells transfected with mCherry fluorescent protein assessed as inhibition of cell proliferation incubated for 72 hrs by fluorescent assay. It counts as functional, cell-based. As to conditions: Homo sapiens, MES-SA, 72 h. The method, boiled down:
(§1)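 MES-SA and MES-SA/Dx5 cells were made to stably express mCherry by lentiviral transduction. Cells were seeded at 5000 (96-well) or 2500 (384-well) per well, allowed to attach 24 h, then treated with compound dilutions for 72 h. Viability was read as fluorescence, excitation 585 nm, emission 610 nm.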

Data set [2] relates to MES-SA/Dx5. Briefly: Cytotoxicity against human MES-SA/DX5 cells transfected with mCherry fluorescent protein assessed as inhibition of cell proliferation incubated for 72 hrs by fluorescent assay. It counts as functional, cell-based. As to conditions: Homo sapiens, MES-SA/Dx5, 72 h. In a few lines: as §1
Data set [3] is described as follows: Selectivity ratio of IC50 for human MES-SA cells transfected with mCherry to IC50 for human MES-SA/DX5 cells transfected with mCherry incubated for 72 hrs by fluorescent assay. It counts as functional.
For data set [4], the system named is MES-SA/Dx5. Briefly: Cytotoxicity against human MES-SA/DX5 cells transfected with mCherry fluorescent protein incubated for 72 hrs in presence of efflux pump inhibitor, Tariquidar by fluorescence assay. It counts as functional, cell-based. The method, boiled down: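 The mCherry-expressing cells (lentiviral) were seeded at 5000 or 2500 per well, attached for 24 h, and exposed 72 h to compounds with Tariquidar coadministered. Live-cell signal was fluorescence at 585 nm excitation and 610 nm emission.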

The test system of data set [5] is MES-SA. Briefly: Cytotoxicity against human MES-SA cells assessed as inhibition of cell proliferation incubated for 72 hrs by MTT assay. It counts as functional, cell-based. The method, boiled down:
(§2)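 Cells were seeded (10000/well for A2780, 5000/well for MES-SA/Dx5 and KB-3-1/V1) and left to attach 12 h, then exposed to compound for 72 h. Medium was removed, and MTT (0.83 mg/mL) was added for 1 h at 37 °C. Cells were lysed in DMSO and absorbance read at 540 nm. Signal was corrected for unstained lysate background, normalized to untreated cells, and IC50 taken from a sigmoidal dose-response fit.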
(In general: Tetrazolium dyes change colour on reduction, which living cells bring about.)

In data set [6] the test system is MES-SA/Dx5. Briefly: Cytotoxicity against human MES-SA/DX5 cells assessed as inhibition of cell proliferation incubated for 72 hrs by MTT assay. It counts as functional, cell-based. As to conditions: MES-SA/Dx5, 72 h. In a few lines: as §2
The subject of data set [7] is KB 3-1. Briefly: Cytotoxicity against human KB-3-1 cells assessed as inhibition of cell proliferation incubated for 72 hrs by MTT assay. It counts as functional, cell-based. As to conditions: KB 3-1, 72 h. The method, boiled down: as §2
Data set [8] deals with KB-V1. Briefly: Cytotoxicity against human KB-V1 cells assessed as inhibition of cell proliferation incubated for 72 hrs by MTT assay. The following applies: KB-V1, 72 h. It counts as functional, cell-based. The method, boiled down:
as §2

In data set [9] the test system is A2780. Briefly: Cytotoxicity against human A2780 cells assessed as inhibition of cell proliferation incubated for 72 hrs by MTT assay. It counts as functional, cell-based. The following applies: A2780, 72 h. The method, boiled down: as §2
Data set [10] is described as follows: Cytotoxicity against human A2780adr cells assessed as inhibition of cell proliferation incubated for 72 hrs by MTT assay. It counts as functional, cell-based. As to conditions: A2780 ADR. The method, boiled down:
as §2

Data set [11] concerns MES-SA/Dx5. Briefly: Cytotoxicity against human MES-SA/DX5 cells incubated for 72 hrs in presence of efflux pump inhibitor, Tariquidar by MTT assay. It counts as functional, cell-based. The method, boiled down: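 Run as the 72 h MTT viability readout (12 h attachment, MTT 0.83 mg/mL for 1 h, DMSO lysis, A540), with the P-gp inhibitor Tariquidar at 1 µM co-present. IC50 came from sigmoidal fits of 2 to 4 independent experiments.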

Data set [12] is described as follows: Selectivity ratio of IC50 for human MES-SA cells to IC50 for human MES-SA/DX5 cells incubated for 72 hrs by MTT assay. It counts as functional. The method, boiled down:
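The selectivity ratio is the IC50 in P-gp-negative parental cells divided by the IC50 in the P-gp-positive resistant partner.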

The test system of data set [13] is HFF. Briefly: Cytotoxicity against human HFF cells by MTT assay.

Turning to `COc1ccc(O)c(/C(C)=N/Nc2nc3ccccc3s2)c1`, the IC50 in [1] (read-out: IC50) was 50.7 µM; in data set [1] (read-out: pIC50 (converted)), 50.1 µM; in [2] (read-out: IC50), 15.4 µM; in data set [2] (read-out: pIC50 (converted)) it was 14.1 µM. Further, the “Ratio IC50” value in [3] is on record as 4.71. Moreover, in [4], the result was Active.
`Oc1ccccc1/C=N/NC(=S)Nc1ccccc1`: the IC50 is 14 µM in data set [1] (read-out: IC50), 11.5 µM in data set [1] (read-out: pIC50 (converted)), 6.45 µM in data set [2] (read-out: IC50) and 4.79 µM in data set [2] (read-out: pIC50 (converted)). The “Ratio IC50” value in data set [3] came out at 2.23. Besides, in data set [4], the outcome was Active.
Regarding `Oc1ccccc1/C=N/Nc1nc2ccccc2s1`, the IC50 is 24.7 µM in data set [5] (read-out: IC50); 23.4 µM in data set [5] (read-out: pIC50 (converted)); 10.5 µM in data set [6] (read-out: IC50); 9.55 µM in data set [6] (read-out: pIC50 (converted)); 23.2 µM in [1] (read-out: IC50); 26.9 µM in data set [1] (read-out: pIC50 (converted)). Moreover, the IC50 is 4.55 µM in data set [2] (read-out: IC50); 4.27 µM in data set [2] (read-out: pIC50 (converted)); 18.1 µM in [7] (read-out: IC50); 15.8 µM in data set [7] (read-out: pIC50 (converted)); 11.7 µM in data set [8] (read-out: IC50); 11.7 µM in [8] (read-out: pIC50 (converted)). For the same compound, the IC50 was 3.16 µM in data set [9] (read-out: IC50), 3.09 µM in [9] (read-out: pIC50 (converted)), 6.01 µM in data set [10] (read-out: IC50) and 5.89 µM in data set [10] (read-out: pIC50 (converted)). For the same compound, the result in data set [11] was Active. Moreover, the entries for the “Ratio IC50” value in [12] and in [3] were 2.04 and 7.18, respectively. Also, the result in data set [4] was inactive.
With `Cc1ccc(NC(=S)N/N=C/c2ccccn2)cc1`, the IC50 is 0.396 µM in [5] (read-out: IC50); 0.363 µM in [5] (read-out: pIC50 (converted)); 0.076 µM in [6] (read-out: IC50); 0.0724 µM in [6] (read-out: pIC50 (converted)); 0.79 µM in data set [1] (read-out: IC50); 0.759 µM in [1] (read-out: pIC50 (converted)). Further, the IC50 in data set [2] (read-out: IC50) is 0.77 µM; in data set [2] (read-out: pIC50 (converted)), 0.562 µM; in data set [7] (read-out: IC50) it was 0.74 µM; in data set [7] (read-out: pIC50 (converted)), 0.724 µM; in [8] (read-out: IC50) it was 0.92 µM; in data set [8] (read-out: pIC50 (converted)), 0.891 µM. Further, the IC50 in [9] (read-out: IC50) is 0.048 µM; in [9] (read-out: pIC50 (converted)) it was 0.0479 µM; in [10] (read-out: IC50), 0.064 µM; in data set [10] (read-out: pIC50 (converted)), 0.0631 µM. Besides, the outcome in data set [11] was Active. Moreover, the “Ratio IC50” value in data set [12] was 4.55. For the same compound, the Activity entry in data set [13] is given as “Non-Toxic”.
Turning to `COc1ccc(NC(=S)N/N=C2\C(=O)Nc3ccc(OC(F)(F)F)cc32)cc1`, the IC50 in [5] (read-out: IC50) was 6.14 µM; in data set [5] (read-out: pIC50 (converted)), 5.75 µM; in [6] (read-out: IC50), 2.78 µM; in [6] (read-out: pIC50 (converted)), 2.57 µM; in data set [1] (read-out: IC50), 8.14 µM; in [2] (read-out: IC50) it was 2.52 µM. In addition, the IC50 in data set [7] (read-out: IC50) is 6.56 µM; in data set [7] (read-out: pIC50 (converted)) it was 6.17 µM; in [8] (read-out: IC50), 3.92 µM; in data set [8] (read-out: pIC50 (converted)) it was 3.89 µM; in data set [9] (read-out: IC50), 3.39 µM; in data set [9] (read-out: pIC50 (converted)) it was 3.24 µM. In addition, the IC50 was 3.77 µM in data set [10] (read-out: IC50) and 3.55 µM in [10] (read-out: pIC50 (converted)). In addition, the result in [11] and in [4] was inactive. Also, the “Ratio IC50” value in data set [12] is 2.31; in data set [3], 3.29.
In the case of `O=C1Nc2ccccc2/C1=N/NC(=S)Nc1cccc(C(F)(F)F)c1`, the IC50 was 2.06 µM in data set [5] (read-out: IC50), 1.4 µM in [6] (read-out: IC50), 3.34 µM in data set [1] (read-out: IC50) and 1.95 µM in [2] (read-out: IC50). Besides, the result in data set [11] and in data set [4] was inactive. Besides, the “Ratio IC50” value in data set [12] was 1.44; in data set [3] it was 2.42.
With `Cc1ccc(O)c(/C=N/Nc2nc3ccccc3s2)c1`, the IC50 is 89.1 µM in data set [1] (read-out: IC50), 85.1 µM in data set [1] (read-out: pIC50 (converted)), 15.6 µM in data set [2] (read-out: IC50) and 13.8 µM in [2] (read-out: pIC50 (converted)). Besides, in data set [3], the “Ratio IC50” value stood at 5.65. Also, the result in data set [4] was Active.
